In assay [1] the target is Carbonic anhydrase 9 (Homo sapiens, UniProt Q16790).
In assay [2] the target is Epidermal growth factor receptor (Homo sapiens, UniProt P00533, T790M).
Assay [3] concerns the target Epidermal growth factor receptor (Homo sapiens, UniProt P00533).
The target in assay [4] is Carbonic anhydrase 2 (Homo sapiens, UniProt P00918). As to the kind of experiment: Inhibition of human carbonic anhydrase 2 using p-nitrophenyl acetate as substrate by UV-VIS spectrophotometric analysis.
The subject of assay [5] is NCI-H1975. The assay is described as follows: Antiproliferative activity against human NCI-H1975 cells assessed as reduction in cell viability incubated for 72 hrs by MTT assay. It counts as functional, cell-based. The settings on record: NCI-H1975, 72 h.
In assay [6] the test system is A549. The assay is described as follows: cells. It counts as functional, cell-based. The settings on record: Homo sapiens, A549, 72 h.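 Further: antiproliferative effect read out as loss of cell viability by MTT assay.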
Assay [7] has as its system A-431. As to the kind of experiment: cells. It counts as functional, cell-based. Conditions: Homo sapiens, A-431, 72 h.
The subject of assay [8] is NCI-H1975. As to the kind of experiment: Induction of cell cycle arrest in human NCI-H1975 cells assessed as G1 phase at 2 uM incubated for 24 hrs by propidium iodide based flow cytometry analysis (reference value: 60.76 %). It counts as functional. (In flow cytometry, cells or beads pass a laser one at a time.)
Assay [9] relates to NCI-H1975. The assay is described as follows: Induction of apoptosis in human NCI-H1975 cells assessed as early apoptotic cells at 2 uM incubated for 24 hrs by annexin V-FITC and propidium iodide based flow cytometry analysis (reference value: 1.34 %). It counts as functional.
Assay [10] concerns NCI-H1975. As to the kind of experiment: Induction of apoptosis in human NCI-H1975 cells assessed as viable cells at 2 uM incubated for 24 hrs by annexin V-FITC and propidium iodide based flow cytometry analysis (reference value: 93.2 %). It counts as functional. The settings on record: read-out: Activity.
Assay [11] has as its system NCI-H1975. The assay is described as follows: Induction of apoptosis in human NCI-H1975 cells assessed as late apoptotic cells at 2 uM incubated for 24 hrs by annexin V-FITC and propidium iodide based flow cytometry analysis (reference value: 4.98 %). It counts as functional.
The subject of assay [12] is NCI-H1975. As to the kind of experiment: Induction of cell cycle arrest in human NCI-H1975 cells assessed as S phase at 2 uM incubated for 24 hrs by propidium iodide based flow cytometry analysis (reference value: 24.50 %). It counts as functional.
Assay [13] deals with NCI-H1975. As to the kind of experiment: Induction of cell cycle arrest in human NCI-H1975 cells assessed as G2/M phase at 2 uM incubated for 24 hrs by propidium iodide based flow cytometry analysis (reference value: 14.74 %). It counts as functional.
Assay [14] concerns NCI-H1975. As to the kind of experiment: Induction of apoptosis in human NCI-H1975 cells assessed as necrotic cells at 2 uM incubated for 24 hrs by annexin V-FITC and propidium iodide based flow cytometry analysis (reference value: 0.455 %). It counts as functional.
Assay [15] concerns NCI-H1975. The assay is described as follows: Downregulation of carbonic anhydrase in human NCI-H1975 cells at 2 uM incubated for 24 hrs in hypoxic condition by Western blot analysis. It counts as functional, cell-based. The method in brief:
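H1975 cells treated 24 h under hypoxia (1% O2, 94% N2, 5% CO2, 37 °C), with untreated cells as negative control. Lysed on ice for 30 min, spun at 20 000 g (4 °C, 10 min), protein measured by BCA. Equal protein run on 12% SDS-PAGE and moved to PVDF. Blocked in 5% milk/TBST, anti-CAIX overnight at 4 °C, peroxidase secondary 2 h, chemiluminescent detection.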
A general note: In western blotting, separated proteins are transferred to a membrane and probed.

In assay [16] the test system is L02. The assay is described as follows: cells. It counts as functional, cell-based. Conditions: Homo sapiens, L02, 72 h.
Assay [17] deals with NCI-H1975. The assay is described as follows: Cytotoxicity against human NCI-H1975 cells assessed as reduction in cell viability incubated for 72 hrs under hypoxic condition by MTT assay. It counts as functional, cell-based. Conditions: NCI-H1975, 72 h. The method in brief:
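H1975 cells grown in medium with 10% FBS and penicillin/streptomycin under hypoxia (1% O2, 94% N2, 5% CO2) at 37 °C. Compounds dissolved in DMSO and diluted in medium, final DMSO below 0.4%. Incubated 72 h at 37 °C, then MTT (5 mg/mL) for 4 h. Formazan dissolved in DMSO and OD read at 570/630 nm. IC50 from three parallel experiments.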
In general terms: Formazan colour is commonly taken as a measure of viable cells.

Experimental findings from ChEMBL document CHEMBL4813962, “Design, synthesis and biological evaluation of sulfamoylphenyl-quinazoline derivatives as potential EGFR/CAIX dual inhibitors” (Eur J Med Chem, 2021) are described below.

The term IC50 denotes the concentration needed to halve the response being measured.

Calls of active or inactive are those of the source. The calls are words filed in the database; no cut-off is given here.

Chain of Epidermal growth factor receptor (Homo sapiens, UniProt P00533, T790M) (P00533 25-1210 T790M limits assumed): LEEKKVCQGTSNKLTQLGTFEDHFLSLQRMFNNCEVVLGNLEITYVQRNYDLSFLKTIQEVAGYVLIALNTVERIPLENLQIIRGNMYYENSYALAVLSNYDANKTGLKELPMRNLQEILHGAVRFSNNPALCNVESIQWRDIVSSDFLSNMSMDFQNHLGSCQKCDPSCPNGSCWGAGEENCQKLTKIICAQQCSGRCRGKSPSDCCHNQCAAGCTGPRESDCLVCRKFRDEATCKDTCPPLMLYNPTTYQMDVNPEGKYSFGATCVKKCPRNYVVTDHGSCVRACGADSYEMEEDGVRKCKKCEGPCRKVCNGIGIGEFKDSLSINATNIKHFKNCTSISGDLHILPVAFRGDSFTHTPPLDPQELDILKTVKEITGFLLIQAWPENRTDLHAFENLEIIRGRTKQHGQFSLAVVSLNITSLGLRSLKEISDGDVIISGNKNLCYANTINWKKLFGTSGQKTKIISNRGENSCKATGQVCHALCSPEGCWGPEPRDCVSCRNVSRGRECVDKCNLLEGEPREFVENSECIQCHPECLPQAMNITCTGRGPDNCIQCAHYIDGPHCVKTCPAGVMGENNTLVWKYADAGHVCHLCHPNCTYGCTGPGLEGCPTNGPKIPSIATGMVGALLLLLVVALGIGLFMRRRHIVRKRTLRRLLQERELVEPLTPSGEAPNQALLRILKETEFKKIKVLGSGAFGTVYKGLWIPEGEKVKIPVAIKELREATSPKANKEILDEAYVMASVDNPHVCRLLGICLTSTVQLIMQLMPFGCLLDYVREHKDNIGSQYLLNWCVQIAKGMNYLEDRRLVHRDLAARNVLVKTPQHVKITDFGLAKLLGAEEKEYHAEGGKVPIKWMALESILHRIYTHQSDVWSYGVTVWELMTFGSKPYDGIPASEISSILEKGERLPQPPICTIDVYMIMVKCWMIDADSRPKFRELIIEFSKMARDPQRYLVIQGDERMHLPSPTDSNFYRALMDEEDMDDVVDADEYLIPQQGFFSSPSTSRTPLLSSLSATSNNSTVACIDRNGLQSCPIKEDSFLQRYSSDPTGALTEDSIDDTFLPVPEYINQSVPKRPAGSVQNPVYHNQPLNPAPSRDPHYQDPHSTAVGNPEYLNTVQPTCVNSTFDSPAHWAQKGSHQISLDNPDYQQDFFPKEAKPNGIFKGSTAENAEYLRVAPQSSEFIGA
Chain of Epidermal growth factor receptor (Homo sapiens, UniProt P00533) (P00533 whole entry): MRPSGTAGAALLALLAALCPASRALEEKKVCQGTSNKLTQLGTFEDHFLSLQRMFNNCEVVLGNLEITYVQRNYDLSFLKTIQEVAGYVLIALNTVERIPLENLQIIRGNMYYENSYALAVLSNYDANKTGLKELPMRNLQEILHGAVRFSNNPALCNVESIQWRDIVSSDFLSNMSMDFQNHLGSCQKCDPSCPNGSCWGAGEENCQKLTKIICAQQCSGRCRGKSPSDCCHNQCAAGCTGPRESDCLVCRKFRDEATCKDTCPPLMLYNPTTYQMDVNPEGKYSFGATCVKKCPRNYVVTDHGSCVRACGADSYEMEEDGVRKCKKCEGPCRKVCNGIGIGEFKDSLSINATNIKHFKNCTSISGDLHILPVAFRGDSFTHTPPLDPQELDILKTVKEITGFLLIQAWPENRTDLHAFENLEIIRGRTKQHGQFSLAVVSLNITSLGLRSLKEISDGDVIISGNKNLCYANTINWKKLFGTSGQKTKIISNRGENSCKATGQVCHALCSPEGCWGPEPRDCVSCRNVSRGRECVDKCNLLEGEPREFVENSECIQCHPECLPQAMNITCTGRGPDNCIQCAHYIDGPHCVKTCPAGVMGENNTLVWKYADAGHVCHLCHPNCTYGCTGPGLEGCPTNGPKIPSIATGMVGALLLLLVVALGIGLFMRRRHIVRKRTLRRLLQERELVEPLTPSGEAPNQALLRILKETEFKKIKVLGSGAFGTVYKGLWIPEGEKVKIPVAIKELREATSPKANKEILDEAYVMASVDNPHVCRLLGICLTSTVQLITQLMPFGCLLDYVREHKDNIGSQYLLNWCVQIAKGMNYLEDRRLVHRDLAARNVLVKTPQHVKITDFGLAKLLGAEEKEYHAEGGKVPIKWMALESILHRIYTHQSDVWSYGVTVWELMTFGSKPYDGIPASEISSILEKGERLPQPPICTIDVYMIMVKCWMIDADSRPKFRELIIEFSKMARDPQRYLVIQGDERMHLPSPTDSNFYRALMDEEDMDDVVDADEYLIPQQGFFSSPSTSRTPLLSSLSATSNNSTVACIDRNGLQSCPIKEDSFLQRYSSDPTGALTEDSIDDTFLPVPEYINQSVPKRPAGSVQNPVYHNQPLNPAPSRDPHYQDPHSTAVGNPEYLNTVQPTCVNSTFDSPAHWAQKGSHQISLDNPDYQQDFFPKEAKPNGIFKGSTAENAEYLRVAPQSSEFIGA

Consider `NS(=O)(=O)c1ccc(NC(=S)Nc2ccc3ncnc(Nc4cccc(C(F)(F)F)c4)c3c2)cc1`, for which the IC50 was 0.578 µM in assay [1]; 0.135 µM in assay [2]; 0.0512 µM in [3]; 0.526 µM in assay [4]; 7.59 µM in [5]; 10.1 µM in [6]. In assay [7], half-maximal inhibition (IC50) was put at 21.7 µM.
Turning to `NS(=O)(=O)c1ccc(CCNC(=S)Nc2ccc3ncnc(Nc4ccc(OCc5cccc(F)c5)c(Cl)c4)c3c2)cc1`, the IC50 in [2] was found to be 0.0667 µM; in [3], 0.0284 µM; in assay [5], 5.16 µM; in assay [6], 6.63 µM; in assay [7] it was 5.77 µM.
For `C#Cc1cccc(Nc2ncnc3cc(OC)c(OCCCCC(=O)Nc4ccc(S(N)(=O)=O)cc4)cc23)c1` the same measures were 0.0485 µM, 0.0492 µM, 18.8 µM, 7.72 µM and 17.7 µM.
The corresponding values for `COc1cc2ncnc(Nc3ccc(F)c(Cl)c3)c2cc1OCCCCC(=O)Nc1ccc(S(N)(=O)=O)cc1` are 0.0619 µM, 0.0183 µM, 35.6 µM, 15.5 µM and 5.02 µM.
`COc1cc2ncnc(Nc3ccc(Cl)c(C(F)(F)F)c3)c2cc1OCCCCC(=O)Nc1ccc(S(N)(=O)=O)cc1`: the IC50 in [1] came out at 0.224 µM; in assay [2], 0.0375 µM; in assay [3] it was 0.0137 µM; in assay [4] it was 0.356 µM; in [5] it was 3.22 µM; in assay [6], 9.27 µM. Moreover, in [7], the IC50 is 3.91 µM.
As for `COc1cc2ncnc(Nc3ccc(F)c(Cl)c3)c2cc1OCCCN1CCOCC1` [GEFITINIB], the Activity was determined as 47.52% in [8]; 7.78% in assay [9]; 5.44% in [11]; 18.76% in assay [12]; 33.72% in assay [13]; 0.61% in assay [14]. For the same compound, in assay [10], the viability at 2 µM came out at 86.2%.
On to `CC(=O)Nc1nnc(S(N)(=O)=O)s1`, for which the result in [15] was Active.
As for `COc1cc2ncnc(Nc3ccc(OCc4cccc(F)c4)c(Cl)c3)c2cc1OCCCCC(=O)Nc1ccc(S(N)(=O)=O)cc1`, the IC50 amounted to 0.0228 µM in assay [2]; 0.0165 µM in assay [3]; 5.67 µM in [5]; 7.86 µM in assay [6]; 7.79 µM in assay [7].
The corresponding values for `COc1cc2ncnc(Nc3cccc(Cl)c3F)c2cc1OCCCCC(=O)Nc1ccc(S(N)(=O)=O)cc1` are 0.018 µM, 0.0348 µM, 6.93 µM, 10.5 µM and 5.56 µM.
On to `NS(=O)(=O)c1ccc(NC(=S)Nc2ccc3ncnc(Nc4cccc(F)c4)c3c2)cc1`, for which the figures for the IC50 in assay [5], in [6] and in [7] were 9.66 µM, 25.9 µM and 30.1 µM, respectively.
The corresponding values for `NS(=O)(=O)c1ccc(NC(=S)Nc2ccc3ncnc(Nc4cccc(Br)c4)c3c2)cc1` are 11 µM, 25 µM and 20.7 µM.
In the case of `NS(=O)(=O)c1ccc(NC(=S)Nc2ccc3ncnc(Nc4ccc(F)c(Cl)c4)c3c2)cc1`, the IC50 in assay [5] is 15.8 µM; in [6] it was > 40 µM; in [7], 37.6 µM.
The corresponding values for `NS(=O)(=O)c1ccc(CCNC(=S)Nc2ccc3ncnc(Nc4cccc(F)c4)c3c2)cc1` are 35.7 µM, 5.51 µM and 9.94 µM.
The corresponding values for `Cc1cccc(Nc2ncnc3ccc(NC(=S)NCCc4ccc(S(N)(=O)=O)cc4)cc23)c1` are 20.8 µM, 7.05 µM and 16 µM.
For `NS(=O)(=O)c1ccc(NC(=S)Nc2ccc3ncnc(Nc4cccc(Cl)c4)c3c2)cc1` the same measures were 39.8 µM, > 40 µM and 15 µM.
As for `C#Cc1cccc(Nc2ncnc3ccc(NC(=S)Nc4ccc(S(N)(=O)=O)cc4)cc23)c1`, the IC50 in assay [5] is 13.4 µM; in [6] it was > 40 µM; in assay [7], 15.3 µM.
Consider `NS(=O)(=O)c1ccc(CCNC(=S)Nc2ccc3ncnc(Nc4cccc(C(F)(F)F)c4)c3c2)cc1`, for which the IC50 in assay [1] was 0.313 µM; in assay [2], 0.0934 µM; in assay [3] it was 0.0426 µM; in assay [4], 0.241 µM; in assay [5], 4.25 µM; in assay [6] it was 9.05 µM. Moreover, the IC50 in [7] is 16.8 µM.
Turning to `C=CC(=O)Nc1cc(Nc2nccc(-c3cn(C)c4ccccc34)n2)c(OC)cc1N(C)CCN(C)C` [OSIMERTINIB], the IC50 in assay [16] was > 40 µM; in assay [17], […]; in assay [5], […]; in assay [7], […].
